Format in all cases: cell-based
Assay [1] addresses KV (Kv1.3), human T cells (Homo sapiens, UniProt P22001). Nature of the assay: whole-cell patch clamp, peak KV current. An outline of the steps:
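Peripheral T cells came from healthy donors' venous blood by Ficoll-Hypaque. Recording was whole-cell at 20–25°C in Ringer, with a 160 mM K+ aspartate/10 mM EGTA pipette (pH 7.2). Pulses of 200 ms went from −80 to +30 mV every 30 s. Each steroid was bath-applied at 60 μM. Percent inhibition of peak KV current is mean ± SD, ≥3 experiments.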
(Patch clamp records ionic current or voltage across a cell membrane.)

Assay [2] addresses KCa (hKCa4), activated human T cells (Homo sapiens, UniProt O15554). Briefly: whole-cell patch clamp, KCa slope conductance near -80 mV. An outline of the steps: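 Human T-cell blasts were made from Ficoll-isolated blood T cells with 10 μg/ml PHA. KCa was opened by dialysis with a pipette of 140 mM K+ aspartate, 7.8 mM CaCl2 and 10 mM EGTA (nominal 1 μM free Ca2+, pH 7.2). Ramps of 200 ms went from −120 to +50 mV every 30 s. Each compound was applied at 60 μM. Slope-conductance inhibition near −80 mV is mean ± SD, ≥3 experiments.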

Assay [3] has as its system Kv1.4. Nature of the assay: whole-cell patch clamp. The following applies: LTK cells; depolarizing pulses to +30 mV. An outline of the steps:
(§1)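 Cell lines stably expressing each cloned KV channel, cultured in RPMI 1640 with 10% heat-inactivated FBS at 37°C and 5% CO2. Whole-cell currents were recorded at 20–25°C in mammalian Ringer. The pipette held 160 mM K+ aspartate, 10 mM EGTA, pH 7.2. Steps of 200 ms went from −80 to +30 mV every 30 s. Test compound was bath-applied at 30 μM. Inhibition of peak current is mean ± SD from ≥3 experiments.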

Assay [4] concerns the target hSKM1 (Homo sapiens, UniProt P35499). Briefly: whole-cell patch clamp, peak Na+ current. As to conditions: read-out: % inhibition at 30 μM. An outline of the steps:
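Cloned hSKM1 Na+ channel was expressed in a cultured cell line and recorded by whole-cell patch clamp at 20–25°C, with mammalian Ringer as bath. Peak Na+ current was taken at +10 mV. Test compound was applied at 30 μM. Percent inhibition is mean ± SD from at least three experiments.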

Assay [5] has as its target T1, Kv3.1 (Mus musculus, UniProt P15388).
T1 sequence (P15388 1-511): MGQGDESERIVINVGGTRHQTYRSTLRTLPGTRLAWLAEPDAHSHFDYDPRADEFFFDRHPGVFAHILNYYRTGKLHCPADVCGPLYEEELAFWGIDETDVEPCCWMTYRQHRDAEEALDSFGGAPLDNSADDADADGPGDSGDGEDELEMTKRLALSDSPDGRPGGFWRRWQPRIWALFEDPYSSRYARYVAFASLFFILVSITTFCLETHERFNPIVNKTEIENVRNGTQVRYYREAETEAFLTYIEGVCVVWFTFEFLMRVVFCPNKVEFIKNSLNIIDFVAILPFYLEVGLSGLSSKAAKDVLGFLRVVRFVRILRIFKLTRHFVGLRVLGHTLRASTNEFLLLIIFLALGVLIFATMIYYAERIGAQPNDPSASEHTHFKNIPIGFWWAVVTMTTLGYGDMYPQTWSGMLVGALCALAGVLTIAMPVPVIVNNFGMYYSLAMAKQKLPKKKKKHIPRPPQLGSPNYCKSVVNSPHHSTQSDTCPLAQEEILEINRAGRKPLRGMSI
Nature of the assay: whole-cell patch clamp. As to conditions: read-out: % inhibition at 30 μM. An outline of the steps: as §1

Assay [6] concerns the target Kv1.3 (cloned) (Mus musculus, UniProt P16390). Nature of the assay: whole-cell patch clamp. As to conditions: read-out: % inhibition at 30 μM. An outline of the steps:
as §1

The source of these data is publication PMC2212508 (The Journal of Experimental Medicine, 1998).

Like-named read-outs stand apart in the source and are kept apart here.

Chain of KV (Kv1.3), human T cells (P22001 whole entry): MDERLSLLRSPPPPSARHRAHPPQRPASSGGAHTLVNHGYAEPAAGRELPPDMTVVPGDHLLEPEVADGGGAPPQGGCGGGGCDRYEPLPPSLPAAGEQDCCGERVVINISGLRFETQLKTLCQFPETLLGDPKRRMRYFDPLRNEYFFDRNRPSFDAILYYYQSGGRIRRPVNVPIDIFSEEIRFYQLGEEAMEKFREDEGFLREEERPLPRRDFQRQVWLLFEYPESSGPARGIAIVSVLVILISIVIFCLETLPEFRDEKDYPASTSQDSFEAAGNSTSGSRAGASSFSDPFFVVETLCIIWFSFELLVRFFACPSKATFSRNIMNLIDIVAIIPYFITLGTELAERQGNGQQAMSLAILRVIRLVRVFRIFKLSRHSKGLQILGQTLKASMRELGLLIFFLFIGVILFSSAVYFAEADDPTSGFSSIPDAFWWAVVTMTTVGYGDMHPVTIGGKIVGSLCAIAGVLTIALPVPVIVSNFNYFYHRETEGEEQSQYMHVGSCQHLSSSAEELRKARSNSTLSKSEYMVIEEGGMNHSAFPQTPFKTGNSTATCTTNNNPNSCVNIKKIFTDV
Chain of KCa (hKCa4), activated human T cells (O15554 whole entry): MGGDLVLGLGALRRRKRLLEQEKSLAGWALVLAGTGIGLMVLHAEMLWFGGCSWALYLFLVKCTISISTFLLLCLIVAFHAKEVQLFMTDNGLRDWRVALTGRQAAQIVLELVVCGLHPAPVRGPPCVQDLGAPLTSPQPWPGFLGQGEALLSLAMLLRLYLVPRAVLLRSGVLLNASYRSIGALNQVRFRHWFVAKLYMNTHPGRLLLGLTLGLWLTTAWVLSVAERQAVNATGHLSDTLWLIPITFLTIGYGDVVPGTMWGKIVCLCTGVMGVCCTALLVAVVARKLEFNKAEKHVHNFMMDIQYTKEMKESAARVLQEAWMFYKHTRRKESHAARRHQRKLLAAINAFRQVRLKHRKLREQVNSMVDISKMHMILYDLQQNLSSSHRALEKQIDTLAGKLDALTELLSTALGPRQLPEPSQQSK
Chain of hSKM1 (P35499 whole entry): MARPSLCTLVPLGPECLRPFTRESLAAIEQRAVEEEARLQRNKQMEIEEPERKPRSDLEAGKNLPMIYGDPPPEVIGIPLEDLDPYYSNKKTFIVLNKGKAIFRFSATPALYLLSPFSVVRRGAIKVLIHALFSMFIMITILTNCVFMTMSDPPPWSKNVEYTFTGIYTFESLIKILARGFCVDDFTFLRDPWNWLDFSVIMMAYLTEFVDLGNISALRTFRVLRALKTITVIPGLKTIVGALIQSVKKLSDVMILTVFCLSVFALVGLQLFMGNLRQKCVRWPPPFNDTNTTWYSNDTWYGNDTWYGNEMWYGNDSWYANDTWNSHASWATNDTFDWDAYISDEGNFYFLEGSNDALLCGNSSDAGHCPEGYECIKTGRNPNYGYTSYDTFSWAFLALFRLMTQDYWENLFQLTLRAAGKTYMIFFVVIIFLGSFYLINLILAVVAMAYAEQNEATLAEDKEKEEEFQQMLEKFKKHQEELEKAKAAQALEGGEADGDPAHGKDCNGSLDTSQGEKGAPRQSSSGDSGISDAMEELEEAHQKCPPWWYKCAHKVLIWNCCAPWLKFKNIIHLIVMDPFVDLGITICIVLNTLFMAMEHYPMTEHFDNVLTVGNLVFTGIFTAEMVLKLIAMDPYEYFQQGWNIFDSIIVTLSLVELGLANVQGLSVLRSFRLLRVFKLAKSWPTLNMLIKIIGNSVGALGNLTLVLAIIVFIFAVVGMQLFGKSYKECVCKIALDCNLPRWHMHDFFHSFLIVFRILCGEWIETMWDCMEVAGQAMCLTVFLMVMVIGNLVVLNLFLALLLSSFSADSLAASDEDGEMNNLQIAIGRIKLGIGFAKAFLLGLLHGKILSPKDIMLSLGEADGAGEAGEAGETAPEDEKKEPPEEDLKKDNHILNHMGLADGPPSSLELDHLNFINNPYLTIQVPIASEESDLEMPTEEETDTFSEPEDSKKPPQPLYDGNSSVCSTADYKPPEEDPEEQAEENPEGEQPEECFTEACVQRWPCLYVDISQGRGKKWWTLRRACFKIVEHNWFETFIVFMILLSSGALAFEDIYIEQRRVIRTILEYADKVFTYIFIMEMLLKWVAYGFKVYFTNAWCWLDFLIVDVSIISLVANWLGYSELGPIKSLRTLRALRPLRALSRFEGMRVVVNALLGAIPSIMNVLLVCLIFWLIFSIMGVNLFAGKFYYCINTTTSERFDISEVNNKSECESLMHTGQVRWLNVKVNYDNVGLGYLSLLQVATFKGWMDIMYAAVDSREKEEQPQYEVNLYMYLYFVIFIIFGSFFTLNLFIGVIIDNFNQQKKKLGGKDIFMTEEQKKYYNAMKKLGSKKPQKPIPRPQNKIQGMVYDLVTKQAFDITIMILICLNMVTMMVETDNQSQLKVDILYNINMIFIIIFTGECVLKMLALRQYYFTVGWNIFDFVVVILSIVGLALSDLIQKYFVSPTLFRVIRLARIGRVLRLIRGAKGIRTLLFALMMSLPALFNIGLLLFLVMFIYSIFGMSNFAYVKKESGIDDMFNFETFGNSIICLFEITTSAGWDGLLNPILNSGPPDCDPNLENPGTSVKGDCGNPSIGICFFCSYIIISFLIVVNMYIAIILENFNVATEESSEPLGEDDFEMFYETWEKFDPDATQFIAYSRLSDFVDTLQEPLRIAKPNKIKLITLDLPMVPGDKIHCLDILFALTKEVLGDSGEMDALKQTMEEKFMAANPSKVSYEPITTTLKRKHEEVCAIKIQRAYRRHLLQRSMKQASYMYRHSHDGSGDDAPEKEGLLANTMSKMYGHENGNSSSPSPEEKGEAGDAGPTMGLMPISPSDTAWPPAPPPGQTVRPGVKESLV
Chain of Kv1.3 (cloned) (P16390 whole entry): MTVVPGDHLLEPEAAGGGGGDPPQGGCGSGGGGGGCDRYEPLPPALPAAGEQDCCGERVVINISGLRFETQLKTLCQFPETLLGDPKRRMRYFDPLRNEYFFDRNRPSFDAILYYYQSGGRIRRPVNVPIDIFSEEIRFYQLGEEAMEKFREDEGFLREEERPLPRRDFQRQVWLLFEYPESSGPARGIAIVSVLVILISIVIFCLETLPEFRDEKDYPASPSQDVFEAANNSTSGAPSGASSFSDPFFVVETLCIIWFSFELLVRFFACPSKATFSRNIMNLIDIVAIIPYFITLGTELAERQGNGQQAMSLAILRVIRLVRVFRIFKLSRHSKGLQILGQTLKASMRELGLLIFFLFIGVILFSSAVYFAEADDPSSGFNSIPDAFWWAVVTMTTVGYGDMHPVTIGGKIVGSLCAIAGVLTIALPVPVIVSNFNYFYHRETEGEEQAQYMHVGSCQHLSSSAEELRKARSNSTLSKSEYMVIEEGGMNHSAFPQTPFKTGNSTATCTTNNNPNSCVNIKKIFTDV

For the compound `C[C@]12CCC(=O)C=C1CC[C@@H]1[C@@H]2[C@@H](O)C[C@]2(C=O)[C@@H](C(=O)CO)CC[C@@H]12` [Aldosterone], in assay [1] (read-out: Aldosterone), the inhibition at 60 µM is 12 ± 13%.
Take `C[C@]12CCC(=O)C=C1CC[C@@H]1[C@@H]2[C@@H](O)C[C@@]2(C)[C@H]1CC[C@]2(O)C(=O)CO` [Cortisol]: the inhibition at 60 µM in assay [1] (read-out: Cortisol) was 13 ± 4%.
With `C[C@]12CC[C@H](O)CC1=CC[C@@H]1[C@@H]2CC[C@]2(C)C(=O)CC[C@@H]12` [DHEA], in assay [1] (read-out: DHEA), the inhibition at 60 µM was 10 ± 6%.
As to `C[C@]12CC[C@@H]3c4ccc(O)cc4CC[C@H]3[C@@H]1CC[C@@H]2O` [Estradiol], the inhibition at 60 µM is 24 ± 7% in assay [1] (read-out: Estradiol) and 8 ± 10% in assay [2] (read-out: Estradiol).
On to `CC(=O)[C@@]1(O)CC[C@H]2[C@@H]3CCC4=CC(=O)CC[C@]4(C)[C@H]3CC[C@@]21C` [OHP, 17α-hydroxy-4-pregnene-3,20-dione], for which the inhibition at 60 µM in assay [1] (read-out: OHP) was 12 ± 6%.
Regarding `CC#C[C@]1(O)CC[C@H]2[C@@H]3CCC4=CC(=O)CCC4=C3[C@@H](c3ccc(N(C)C)cc3)C[C@@]21C` [RU 486], the inhibition at 60 µM in assay [1] (read-out: RU 486) came out at 61 ± 15%; in assay [2] (read-out: RU 486), 55 ± 12%.
In the case of `C[C@]12CC[C@H]3[C@@H](CCC4=CC(=O)CC[C@@]43C)[C@@H]1CC[C@@H]2O` [Testosterone], the inhibition at 60 µM in assay [1] (read-out: Testosterone) is 17 ± 12%.
By % inhibition is commonly meant the percentage by which the read-out fell short of the control. Lower therefore signals little suppression. As to `CC(=O)[C@H]1CC[C@H]2[C@@H]3CCC4=CC(=O)CC[C@]4(C)[C@H]3CC[C@]12C` [progesterone], in assay [3], the “% inhibition at 30 μM” value came to 23 ± 8%. The inhibition at 30 µM in assay [4] was 11 ± 1%; in assay [5] it was 53 ± 3%; in assay [6] it was 44 ± 9%. In addition, in assay [2] (read-out: Progesterone), the inhibition at 60 µM stood at 34 ± 11%.
